Data published in ChEMBL document CHEMBL1131139, “Synthesis and antibacterial activity of ketolides (6-O-methyl-3-oxoerythromycin derivatives): a new class of antibacterials highly potent against macrolide-resistant and -susceptible respiratory pathogens” (1998).
≈ marks a conversion by molar mass, not a printed value.

Experiments:
Format in all cases: functional
Haemophilus influenzae [1] = assay: In vitro inhibitory activity against Haemophilus influenzae (351CB12)
Procedure, shortened: (§1)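 Two-fold agar dilution on Mueller-Hinton agar (pH 7.4). Inoculum from overnight plate cultures suspended in Mueller-Hinton broth, adjusted to 10^9 CFU/mL, diluted 1:200 and spotted by multipoint inoculator at about 10^4 CFU/spot. Plates incubated 37 °C for 20 h. MIC taken as lowest concentration with no visible growth.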

Streptococcus pneumoniae [2] = assay: In vitro inhibitory activity against Streptococcus pneumoniae (032UC1); procedure, shortened: as §1
Haemophilus influenzae [3] = assay: In vitro inhibitory activity against Haemophilus influenzae (351HT3); procedure, shortened: as §1
Escherichia coli = assay: In vitro inhibitory activity against Escherichia coli (250 UC5); procedure, shortened: as §1
Streptococcus pneumoniae [4] = assay: In vitro inhibitory activity against Streptococcus pneumoniae (EryRc 030SJ1); procedure, shortened: as §1
Streptococcus pneumoniae [5] = assay: In vitro inhibitory activity against Streptococcus pneumoniae (EryRi 030SJ5i); procedure, shortened: as §1
Streptococcus pyogenes = assay: In vitro inhibitory activity against Streptococcus pyogenes (02A1UC1); procedure, shortened: as §1
[6] = system: Staphylococcus epidermidis; assay: In vitro inhibitory activity against Staphylococcus epidermidis (EryRi 012GO11i); procedure, shortened: as §1
Staphylococcus aureus [7] = assay: In vitro inhibitory activity against Staphylococcus aureus (011UC4); procedure, shortened: as §1
Staphylococcus aureus [8] = assay: In vitro inhibitory activity against Staphylococcus aureus (EryRi 011GO25i); procedure, shortened: as §1
Staphylococcus aureus [9] = assay: In vitro inhibitory activity against Staphylococcus aureus (EryRc 011CB20); procedure, shortened: as §1

Row | SMILES | MIC (Haemophilus influenzae [1]) [mg/L] | MIC (Streptococcus pneumoniae [2]) [mg/L] | MIC (Haemophilus influenzae [3]) [mg/L] | MIC (Escherichia coli) [mg/L] | MIC (Streptococcus pneumoniae [4]) [mg/L] | MIC (Streptococcus pneumoniae [5]) [mg/L] | MIC (Streptococcus pyogenes) [mg/L] | MIC [6] [mg/L] | MIC (Staphylococcus aureus [7]) [mg/L] | MIC (Staphylococcus aureus [8]) [mg/L] | MIC (Staphylococcus aureus [9]) [mg/L]
1 | CC[C@H]1OC(=O)[C@H](C)C(=O)[C@H](C)[C@@H](O[C@@H]2O[C@H](C)C[C@H](N(C)C)[C@H]2O)[C@](C)(OC)C[C@@H](C)/C(=N\OC[C@@H](N)C(=O)[O-])[C@H](C)[C@@H](O)[C@]1(C)O.[K+] | 40 | 40 | 40 | 40 | 40 | 40 | 40 | 40 | 40 | 40 | 40
2 | CC[C@H]1OC(=O)[C@H](C)C(=O)[C@H](C)[C@@H](O[C@@H]2O[C@H](C)C[C@H](N(C)C)[C@H]2O)[C@](C)(OC)C[C@@H](C)C(=O)[C@H](C)[C@H]2N(CCCCc3ccnc4c(OC)cccc34)C(=O)O[C@]12C | 2.5 (≈ 3.03 µM) | 0.02 (≈ 0.0242 µM) | 2.5 (≈ 3.03 µM) | 40 (≈ 48.4 µM) | 20 (≈ 24.2 µM) | 0.08 (≈ 0.0968 µM) | 0.02 (≈ 0.0242 µM) | 0.08 (≈ 0.0968 µM) | 0.08 (≈ 0.0968 µM) | 0.3 (≈ 0.363 µM) | 40 (≈ 48.4 µM)
3 | CC[C@H]1OC(=O)[C@H](C)C(=O)[C@H](C)[C@@H](O[C@@H]2O[C@H](C)C[C@H](N(C)C)[C@H]2O)[C@](C)(OC)C[C@@H](C)/C(=N\OCCN(C)C)[C@H](C)[C@@H](O)[C@]1(C)O | 20 (≈ 29.7 µM) | 0.15 (≈ 0.223 µM) | 20 (≈ 29.7 µM) | 40 (≈ 59.4 µM) | 2.5 (≈ 3.71 µM) | 0.15 (≈ 0.223 µM) | 0.01 (≈ 0.0148 µM) | 20 (≈ 29.7 µM) | 0.08 (≈ 0.119 µM) | 1.2 (≈ 1.78 µM) | 40 (≈ 59.4 µM)
4 | CC[C@H]1OC(=O)[C@H](C)C(=O)[C@H](C)[C@@H](O[C@@H]2O[C@H](C)C[C@H](N(C)C)[C@H]2O)[C@](C)(OC)C[C@@H](C)/C(=N\O[C@H]2CCCNC2)[C@H](C)[C@@H](O)[C@]1(C)O | 2.5 (≈ 3.64 µM) | 0.3 (≈ 0.437 µM) | 20 (≈ 29.2 µM) | 40 (≈ 58.3 µM) | 40 (≈ 58.3 µM) | 0.08 (≈ 0.117 µM) | 0.3 (≈ 0.437 µM) | 2.5 (≈ 3.64 µM) | 1.2 (≈ 1.75 µM) | 5 (≈ 7.29 µM) | 40 (≈ 58.3 µM)
5 | C#CCNCCO/N=C1\[C@H](C)C[C@@](C)(OC)[C@H](O[C@@H]2O[C@H](C)C[C@H](N(C)C)[C@H]2O)[C@@H](C)C(=O)[C@@H](C)C(=O)O[C@H](CC)[C@@](C)(O)[C@H](O)[C@H]1C | 10 (≈ 14.6 µM) | 2.5 (≈ 3.66 µM) | 20 (≈ 29.2 µM) | 40 (≈ 58.5 µM) | 5 (≈ 7.31 µM) | 40 (≈ 58.5 µM) | 0.08 (≈ 0.117 µM) | 0.3 (≈ 0.439 µM) | 0.3 (≈ 0.439 µM) | 5 (≈ 7.31 µM) | 40 (≈ 58.5 µM)
6 | CC[C@H]1OC(=O)[C@H](C)C(=O)[C@H](C)[C@@H](O[C@@H]2O[C@H](C)C[C@H](N(C)C)[C@H]2O)[C@](C)(OC)C[C@@H](C)C(=O)[C@H](C)[C@H]2N(CCN(C)Cc3ccccc3)C(=O)O[C@]12C | 2.5 (≈ 3.29 µM) | 0.02 (≈ 0.0263 µM) | 5 (≈ 6.58 µM) | 40 (≈ 52.6 µM) | 10 (≈ 13.2 µM) | 0.3 (≈ 0.395 µM) | 0.04 (≈ 0.0526 µM) | 0.15 (≈ 0.197 µM) | 0.15 (≈ 0.197 µM) | 0.6 (≈ 0.789 µM) | 40 (≈ 52.6 µM)
7 | CC[C@H]1OC(=O)[C@H](C)C(=O)[C@H](C)[C@@H](O[C@@H]2O[C@H](C)C[C@H](N(C)C)[C@H]2O)[C@](C)(OC)C[C@@H](C)/C(=N\OCCNCCCn2ccnc2)[C@H](C)[C@@H](O)[C@]1(C)O | 5 (≈ 6.63 µM) | 0.3 (≈ 0.398 µM) | 5 (≈ 6.63 µM) | 40 (≈ 53.1 µM) | 40 (≈ 53.1 µM) | 20 (≈ 26.5 µM) | 0.04 (≈ 0.0531 µM) | 1.2 (≈ 1.59 µM) | 0.3 (≈ 0.398 µM) | 2.5 (≈ 3.32 µM) | 40 (≈ 53.1 µM)
8 | CC[C@H]1OC(=O)[C@H](C)C(=O)[C@H](C)[C@@H](O[C@@H]2O[C@H](C)C[C@H](N(C)C)[C@H]2O)[C@](C)(OC)C[C@@H](C)C(=O)[C@@H](C)[C@H]2N(NCCCc3ccnc4c(OC)cccc34)C(=O)O[C@]12C | 1.2 (≈ 1.45 µM) | 0.02 (≈ 0.0242 µM) | 0.6 (≈ 0.725 µM) | 40 (≈ 48.4 µM) | 2.5 (≈ 3.02 µM) | 0.15 (≈ 0.181 µM) | 0.02 (≈ 0.0242 µM) | 0.15 (≈ 0.181 µM) | 0.04 (≈ 0.0484 µM) | 0.15 (≈ 0.181 µM) | 40 (≈ 48.4 µM)
9 | CC[C@H]1OC(=O)[C@H](C)C(=O)[C@H](C)[C@@H](O[C@@H]2O[C@H](C)C[C@H](N(C)C)[C@H]2O)[C@](C)(OC)C[C@@H](C)C(=O)[C@H](C)[C@H]2N(CCCCc3cccc(Cl)c3)C(=O)O[C@]12C | 1.2 (≈ 1.54 µM) | 0.02 (≈ 0.0257 µM) | 1.2 (≈ 1.54 µM) | 40 (≈ 51.3 µM) | 2.5 (≈ 3.21 µM) | 0.08 (≈ 0.103 µM) | 0.02 (≈ 0.0257 µM) | 0.15 (≈ 0.192 µM) | 0.04 (≈ 0.0513 µM) | 0.6 (≈ 0.77 µM) | 10 (≈ 12.8 µM)
10 | CC[C@H]1OC(=O)[C@H](C)C(=O)[C@H](C)[C@@H](O[C@@H]2O[C@H](C)C[C@H](N(C)C)[C@H]2O)[C@](C)(OC)C[C@@H](C)/C(=N\OC2CCCN(CCCc3ccccc3)C2)[C@H](C)[C@@H](O)[C@]1(C)O (stereo not given in full) | 0.6 (≈ 0.746 µM) | 0.08 (≈ 0.0995 µM) | 5 (≈ 6.22 µM) | 40 (≈ 49.7 µM) | 1.2 (≈ 1.49 µM) | 0.3 (≈ 0.373 µM) | 0.08 (≈ 0.0995 µM) | 0.6 (≈ 0.746 µM) | 0.3 (≈ 0.373 µM) | 0.6 (≈ 0.746 µM) | 40 (≈ 49.7 µM)
